From ChEMBL document CHEMBL2040826, “Design, synthesis and antiviral activity of novel pyridazines” (Eur J Med Chem, 2012)

Tests used:
[1] = test system: Human immunodeficiency virus; assay: Antiviral activity against HIV infected in human TZM-bl cells at 10 uM after 48 hrs by measuring luciferase activity by luminometer analysis; assay type: functional; conditions: Human immunodeficiency virus 1, TZM-bl
In short: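 TZM-bl cells seeded at 10⁴ cells/well; samples (from DMSO stocks) added next day, then pseudotyped HIV; final DMSO 2%. Incubated 48 h at 37 °C in humidified CO₂. Steady-glow luciferase substrate added, lysis 20 min in dark, luminescence read. AZT and MK-0518 as positive controls; expressed as percent inhibition.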

Tobacco mosaic virus [2] = assay: In vivo antiviral activity against TMV assessed as protection effect at 500 ug/ml; assay type: functional
Tobacco mosaic virus [3] = assay: In vivo antiviral activity against TMV assessed as inactivation effect at 500 ug/ml; assay type: functional
[4] = Cytotoxicity against human TZM-bl cells at 10 uM after 48 hrs by MTT assay; assay type: cell-based
Tobacco mosaic virus [5] = assay: In vivo antiviral activity against TMV assessed as curative effect at 500 ug/ml; assay type: functional
Tobacco mosaic virus [6] = assay: In vitro antiviral activity against TMV at 500 ug/ml; assay type: functional

SMILES | inhibition at 10 µM [1] [%] | Activity (Tobacco mosaic virus [2]) [%] | Activity (Tobacco mosaic virus [3]) [%] | Activity [4] | Activity (Tobacco mosaic virus [5]) [%] | inhibition at 500 µg/mL (Tobacco mosaic virus [6]) [%]
COC(=O)c1c(C(F)(F)F)nn(-c2ccccc2)c(=O)c1O | -0.75 | 11.4 | 18.9 | Non-toxic | 10.7 | 15.5
O=c1c(O)cc(C(F)(F)F)nn1-c1ccccc1 | 6.33 | 7.6 | 0 | Non-toxic | 14.8 | 0
COC(=O)c1c(C(F)(F)F)nn(-c2ccccc2)c(=O)c1OC | 5.9 | 19.2 | 16.5 | Non-toxic | 12.5 | 20
O=C(NCc1ccc(F)cc1)c1c(C(F)(F)F)nn(-c2ccccc2)c(=O)c1O | 27.9 | 32.6 | 36.7 | Non-toxic | 30.2 | 38.5
COC(=O)c1c(C(F)(F)F)nn(-c2ccc(F)cc2)c(=O)c1O | 1.3 | – | – | Non-toxic | – | –
O=c1c(O)cc(C(F)(F)F)nn1-c1ccc(F)cc1 | -11.6 | – | – | Non-toxic | – | –
COC(=O)c1c(C(F)(F)F)nn(-c2ccc(F)cc2)c(=O)c1OC | 7.34 | 11.7 | 7.5 | Non-toxic | 18.6 | 22.5
O=C(NCc1ccc(F)cc1)c1c(C(F)(F)F)nn(-c2ccc(F)cc2)c(=O)c1O | 19.5 | 15.6 | 10.3 | Non-toxic | 17.4 | 18.6
O=C(NCc1ccc(F)cc1)c1c(C(F)(F)F)nn(-c2ccc(F)cc2)c(=O)c1NCc1ccc(F)cc1 | 19.5 | 31.3 | 30.2 | Non-toxic | 34 | 28.5
COC(=O)c1c(C(F)(F)F)nn(Cc2ccc(F)cc2)c(=O)c1OC | 13.9 | 20.2 | 11.2 | Non-toxic | 10.3 | 27.5
O=C(NCc1ccc(F)cc1)c1c(C(F)(F)F)nn(Cc2ccc(F)cc2)c(=O)c1O | 29.3 | 28.3 | 21.4 | Non-toxic | 21.7 | 30
COC(=O)c1c(C(F)(F)F)nn(Cc2ccccn2)c(=O)c1O | 5.41 | 16.7 | 18.3 | Non-toxic | 9.3 | 21.3
COC(=O)c1c(C(F)(F)F)nn(Cc2ccccn2)c(=O)c1OC | 20.2 | 15.2 | 0 | Non-toxic | 0 | 0
O=C(NCc1ccc(F)cc1)c1c(C(F)(F)F)nn(Cc2ccccn2)c(=O)c1O | 2.99 | 18.6 | 5.2 | Non-toxic | 7.6 | 10
COC(=O)c1c(C(F)(F)F)nn(Cc2cccnc2)c(=O)c1OC | 19.5 | – | – | Non-toxic | – | –
O=C(NCc1ccc(F)cc1)c1c(C(F)(F)F)nn(Cc2cccnc2)c(=O)c1O | 7.31 | 18.9 | 18.2 | Non-toxic | 12.8 | 7.5
COC(=O)c1c(C(F)(F)F)nn(CC2CCCO2)c(=O)c1OC (stereo unspecified) | 9.3 | 10.3 | 19.7 | Non-toxic | 0 | 13.6

SMILES | inhibition at 10 µM [1] [%] | Activity (Tobacco mosaic virus [2]) [%] | Activity (Tobacco mosaic virus [3]) [%] | Activity [4] | Activity (Tobacco mosaic virus [5]) [%] | inhibition at 500 µg/mL (Tobacco mosaic virus [6]) [%]
O=C(NCc1ccc(F)cc1)c1c(C(F)(F)F)nn(CC2CCCO2)c(=O)c1O (stereo unspecified) | -3.02 | 0 | 13.2 | Non-toxic | 0 | 0
COC(=O)c1c(C(F)(F)F)nn(Cc2ccco2)c(=O)c1OC | -3.39 | 0 | 0 | Non-toxic | 7.2 | 8.5
O=C(NCc1ccc(F)cc1)c1c(C(F)(F)F)nn(Cc2ccco2)c(=O)c1O | 13 | – | – | Non-toxic | – | –
COC(=O)c1c(C(F)(F)F)nn(Cc2cccs2)c(=O)c1OC | 37 | 10 | 15.1 | Non-toxic | 19.5 | 12.4
O=C(NCc1ccc(F)cc1)c1c(C(F)(F)F)nn(Cc2cccs2)c(=O)c1O | -7.5 | 0 | 0 | Non-toxic | 14.2 | 0
O=C(NCc1ccc(F)cc1)c1c(C(F)(F)F)nn(Cc2cccs2)c(=O)c1NCc1ccc(F)cc1 | 12.7 | 24.7 | 19.5 | Non-toxic | 23.6 | 30
COC(=O)c1c(C(F)(F)F)nn(C)c(=O)c1OC | -4 | 20.5 | 27.3 | Non-toxic | 26.5 | 25
Cn1nc(C(F)(F)F)c(C(=O)NCc2ccc(F)cc2)c(O)c1=O | -3.5 | 32.8 | 25.4 | Non-toxic | 28.4 | 19.6
Cn1nc(C(F)(F)F)c(C(=O)NCc2ccc(F)cc2)c(NCc2ccc(F)cc2)c1=O | 53.5 | 17.5 | 23.9 | Non-toxic | 11.3 | 8.6
COC(=O)c1c(C(F)(F)F)nn(C/C=C/c2ccccc2)c(=O)c1OC | -19.4 | 22.9 | 23.7 | Non-toxic | 29.8 | 20.3
O=C(NCc1ccc(F)cc1)c1c(C(F)(F)F)nn(C/C=C/c2ccccc2)c(=O)c1O | -27.2 | 12.2 | 0 | Non-toxic | 10.2 | 18.4
COC(=O)c1c(C(F)(F)F)nn(C(C)(C)C)c(=O)c1OC | -6.5 | 5.7 | 0 | Non-toxic | 6.3 | 0
CC(C)(C)n1nc(C(F)(F)F)cc(NCc2ccc(F)cc2)c1=O | 41.9 | 30.2 | 15.3 | Non-toxic | 20.2 | 26.2
CC(C)(C)n1nc(C(F)(F)F)cc(O)c1=O | -11.6 | 23.1 | 18.6 | Non-toxic | 27.2 | 31.7
Cc1nnc(C(=O)NC(C)(C)c2nc(C(=O)NCc3ccc(F)cc3)c(O)c(=O)n2C)o1 [RALTEGRAVIR POTASSIUM] | 95.1 | – | – | – | – | –
NC(=O)c1ncn([C@@H]2O[C@H](CO)[C@@H](O)[C@H]2O)n1 [RIBAVIRIN] | – | 39.6 | 34.2 | – | 32.7 | 38.5
Cc1cn([C@H]2C[C@H](N=[N+]=[N-])[C@@H](CO)O2)c(=O)[nH]c1=O [ZIDOVUDINE] | 100 | – | – | – | – | –
